Results as given in ChEMBL document CHEMBL1124986, “Imidazodiazepinediones: a new class of adenosine receptor antagonists” (J Med Chem, 1990).

Legend:
[1] = target: Adenosine A2 receptor (Rattus norvegicus) (UniProt P29276+P30543); assay: Inhibition of [3H]NECA binding to Adenosine A2 receptor in rat striatal membrane; assay type: cell membranes; parameters: concentration or dose not given beside the values; details: Striatum, concentration not given here
Method in brief: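 Rat striatal membranes with 4 nM [³H]NECA; 50 nM N⁶-cyclopentyladenosine present to block A1 sites. IC50 converted to Ki by Cheng-Prusoff using KD 8.5 nM for [³H]NECA at A2 receptors. Means ± SEM, n = 3. Where inhibition was incomplete, percent inhibition at the highest concentration tested is reported.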

Adenosine A2 receptor [2] = target: T1, Adenosine A2 receptor (Rattus norvegicus, UniProt P29276+P30543); assay: Binding affinity for Adenosine A2 receptor from rat striatum using [3H]NECA as radioligand; assay type: protein assay
Adenosine A2 receptor [3] = target: T1, Adenosine A2 receptor; assay: Antagonism of N-ethylcarboxamido adenosine-stimulated adenylate cyclase associated with stimulation of Adenosine A2 receptor of rat PC12 membranes; assay type: functional, cell membranes, Membrane; details: pc-12
[4] = target: T2, Adenosine receptor A1 (Rattus norvegicus) (UniProt P25099); assay: Inhibition of [3H]PIA binding to Adenosine A1 receptor in rat cerebral cortical membrane; assay type: cell membranes; parameters: concentration or dose not given beside the values; details: concentration not given here
T2 sequence (whole entry): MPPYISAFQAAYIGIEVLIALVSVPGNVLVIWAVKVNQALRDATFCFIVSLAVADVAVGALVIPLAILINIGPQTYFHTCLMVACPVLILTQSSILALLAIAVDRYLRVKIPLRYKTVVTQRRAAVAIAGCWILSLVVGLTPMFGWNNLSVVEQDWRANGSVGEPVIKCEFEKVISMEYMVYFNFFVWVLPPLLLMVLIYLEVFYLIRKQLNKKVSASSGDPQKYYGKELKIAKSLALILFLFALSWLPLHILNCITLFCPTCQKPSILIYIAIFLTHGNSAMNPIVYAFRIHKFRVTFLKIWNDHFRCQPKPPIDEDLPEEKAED
Method in brief: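 Rat cerebral cortex membranes incubated with 1 nM [³H]PIA at 37 °C. […] Means ± SEM, n = 3-5. Where inhibition was incomplete, percent inhibition at the highest concentration tested is reported.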

Adenosine receptor A1 = target: T3, Adenosine receptor A1 (Rattus norvegicus, UniProt P25099); assay: Binding affinity for Adenosine A1 receptor from rat brain using [3H]-PIA as radioligand
T3 sequence (P25099 whole entry): T2 sequence (whole entry)
Method in brief: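 Rat cerebral cortex membranes incubated with 1 nM [³H]PIA at 37 °C. Means ± SEM, n = 3-5. Where inhibition was incomplete, percent inhibition at the highest concentration tested is reported.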

Row | Compound | inhibition [1] | Ki (Adenosine A2 receptor [2]) | Ki (Adenosine A2 receptor [3]) | inhibition [4] | Ki (Adenosine receptor A1)
1 | CN1CC(=O)N(C)c2[nH]cnc2C1=O | 9% | >> 250 uM | > 300 µM | 30% | 
2 | CN1CC(=O)N(C)c2ncn(C)c2C1=O | 9% | >> 250 uM | > 300 µM | 10% | > 250 µM
3 | CC(C)CN1C(=O)CN(C)C(=O)c2c1ncn2Cc1ccccc1 |  | 140 µM | 116 µM |  | 11.3 µM
4 | Cn1c(=O)c2c(ncn2Cc2ccccc2)n(C)c1=O |  | 46 µM | 5.6 µM |  | 
5 | Cn1cnc2c1c(=O)[nH]c(=O)n2C [THEOBROMINE] | 40% | > 250 µM | 250 µM |  | 105 µM
6 | CC(C)Cn1c(=O)n(C)c(=O)c2nc[nH]c21 [ISOBUTYLMETHYLXANTHINE] |  | 9.1 µM | 6.3 µM |  | 6.7 µM
7 | CCCN1CC(=O)N(CCC)c2ncn(C)c2C1=O | 23% | > 250 µM | 170 µM | 40% | > 250 µM
8 | CCCN1C(=O)CNC(=O)c2c1ncn2Cc1ccccc1 |  | 151 µM | 163 µM |  | 32 µM
9 | CN1CC(=O)N(C)c2ncn(Cc3ccccc3)c2C1=O | 30% | > 250 µM | 120 µM |  | 30 µM
10 | CCCn1c(=O)c2c(ncn2Cc2ccccc2)n(CCC)c1=O |  | 3.8 µM | 0.88 µM |  | 
11 | CCN1CC(=O)N(CC)c2[nH]cnc2C1=O | 20% | > 250 µM | > 300 µM | 40% | 
12 | CCCN1CC(=O)N(CCC)c2ncn(Cc3ccccc3)c2C1=O |  | 52 µM | 47 µM |  | 11 µM
13 | CCN1CC(=O)N(CC)c2ncn(Cc3ccccc3)c2C1=O |  | 81 µM | 76 µM |  | 16 µM
14 | CCN1CC(=O)N(CC)c2ncn(C)c2C1=O | 17% | > 250 µM | 260 µM | 40% | > 250 µM
15 | CCN1CC(=O)N(CC)c2nc[nH]c2C1=O |  |  |  |  | > 250 µM
16 | CC(C)Cn1c(=O)n(C)c(=O)c2c1ncn2Cc1ccccc1 |  | 32 µM | 7.5 µM |  | 6.9 µM
17 | CC(C)CN1C(=O)CN(C)C(=O)c2[nH]cnc21 | 15% | >> 250 uM | > 300 µM |  | 104 µM
18 | CN1CC(=O)N(C)c2nc[nH]c2C1=O |  |  |  |  | > 250 µM
19 | CN1C(=O)CNC(=O)c2c1ncn2C | 11% | >> 250 uM | > 300 µM | 10% | > 250 µM
20 | CCCN1C(=O)CNC(=O)c2[nH]cnc21 | 11% | >> 250 uM | > 300 µM |  | 236 µM
